Reference: publication PMC10413923 (Journal of Enzyme Inhibition and Medicinal Chemistry, 2023)

How the values were obtained:
Assay type in all cases: cell-based
IL-6 = IL-6 level by ELISA in conditioned medium of LPS-human macrophages; details: 14b at EC50 (5.3 µmol/mL), 48 h
Summary of the method: (§1)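 IL-6, IL-1β, TNF-α and NF-κB levels were measured in LPS-stimulated human macrophages exposed to test compound. Comparison groups were untreated LPS-macrophages as negative control and dexamethasone-treated macrophages as reference.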

IL-1β = IL-1β level by ELISA in conditioned medium of LPS-human macrophages; details: 14b at EC50 (5.3 µmol/mL), 48 h
Summary of the method: as §1

TNF-α = TNF-α level by ELISA in conditioned medium of LPS-human macrophages; details: 14b at EC50 (5.3 µmol/mL), 48 h
Summary of the method: as §1

NF-kβ = NF-kβ level by ELISA in LPS-human macrophages; details: 14b at EC50 (5.3 µmol/mL), 48 h
Summary of the method: as §1

HO-1 (HMOX1) = assay: HO-1; details: LPS-human macrophages, 48 h; 14b at EC50 (5.3 µmol/mL); qPCR
Summary of the method: (§2)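 LPS-stimulated human macrophages (inflammatory model) were exposed to test compound at 5.3 µmol/mL for 48 h. Akt and HMOX1 (HO-1) gene expression was measured alongside untreated LPS-macrophages as negative control and dexamethasone-treated macrophages as reference. Expression is reported as fold change relative to untreated macrophage cells.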

Akt = Akt gene expression by qPCR in LPS-human macrophages; details: 48 h, 14b at EC50 (5.3 µmol/mL)
Summary of the method: as §2

Row | SMILES | reduction in IL-6 level relative to negative control cells (IL-6) [fold] | reduction in IL-1β level relative to untreated macrophage cells (IL-1β) [fold] | reduction in TNF-α level relative to untreated control cells (TNF-α) [fold] | NF-kβ modulation compared with Dexa (in words) (NF-kβ) | reduction in NF-kβ level relative to untreated control cells (NF-kβ) [fold] | upregulation of HO-1 gene expression compared to untreated macrophage cells (HO-1 (HMOX1)) [fold] | increase in Akt gene expression relative to untreated macrophage cells (Akt) [fold]
1 | COc1ccc(C(C)=NNC(=O)COc2ccc3c(C)cc(=O)oc3c2C)cc1OC [Compound 14b, 2–(4,8-Dimethyl-2-oxo-2H-chromen-7-yloxy)-N'-(1–(3,4-dimethoxyphenyl)ethylidene)acetohydrazide] | 1.41 | 1.65 | 1.19 | comparable efficacy to Dexa | 2.31 | 6.5 | 
2 | C[C@@H]1C[C@H]2[C@@H]3CCC4=CC(=O)C=C[C@]4(C)[C@@]3(F)[C@@H](O)C[C@]2(C)[C@@]1(O)C(=O)CO [Dexa, dexamethasone, reference compound] |  |  |  |  |  | 4.38 | 3.2
